Assay outcomes as filed in PubChem.
OX1R antag-1 = OX1R (HCRTR1) antagonists, primary screen, fluorescence, CHO/OX1R cells, Fluo-8 calcium, orexin A; Orexin/Hypocretin receptor type 1 (Homo sapiens), O43613; Fluo-8 calcium fluorescence; inhibition, % at 5 µM; 0.43% of 330,000 active; AID 434989, 2010;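 active = inhibition above its plate's threshold, mean inhibition of all tested compounds on the plate plus 3 SD, cut at about 37% in these data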;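 note: 0% = orexin A challenge wells and 100% = SB-334867-A antagonist wells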
TAAR1 antag = human TAAR1 antagonists, primary screen, Fluo-8 calcium fluorescence, CHO RD-HGA16 cells. Trace amine-associated receptor 1 (Homo sapiens), Q96RJ0. antagonist. inhibition, % at 3 µM. 1.5% of 360,000 active. AID 624466, 2012;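 active = inhibition above a per-plate cutoff, the mean inhibition of test compounds on that plate plus 3 SD, cut at about 49% in these data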;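 note: 0% = DMSO plus EC80 beta-PEA response and 100% = DMSO alone without agonist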
Target sequence (Q96RJ0 whole entry, looked up): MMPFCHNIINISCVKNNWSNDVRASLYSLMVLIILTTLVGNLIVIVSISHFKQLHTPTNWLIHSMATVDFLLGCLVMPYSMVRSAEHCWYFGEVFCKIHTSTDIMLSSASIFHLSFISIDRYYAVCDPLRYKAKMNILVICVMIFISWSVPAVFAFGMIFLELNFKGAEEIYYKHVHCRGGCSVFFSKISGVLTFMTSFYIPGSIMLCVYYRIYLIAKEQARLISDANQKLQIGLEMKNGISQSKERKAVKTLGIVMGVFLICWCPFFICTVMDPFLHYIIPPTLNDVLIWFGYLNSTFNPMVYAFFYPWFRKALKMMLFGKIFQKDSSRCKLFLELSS
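System: RD-HGA16 CHO cells with stable hTAAR1 and Gα16 | Probe or stimulus: EC80 β-phenethylamine stimulus | Dosing: 3 µM, single point | Times: Dye loading 75 min at 37 °C, then 30 min room temperature | Measured by: Fluo-8 calcium-sensitive fluorescence | Read-out basis: % inhibition of agonist calcium response | Replicates: n of 1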
GPR7 antagonist = GPR7 receptor antagonists, primary screen, cell-based, fluorescence, single concentration. AID 1861, 2009. inhibition, % at 4.4 µM. Neuropeptides B/W receptor type 1 (Homo sapiens), P48145. GPR7-expressing cells, fluorescence antagonist assay. 1.1% of 290,000 active; in the data active = inhibition above about 16%, passing the limit was not always enough;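 note: cells stimulated with the agonist NPW; 0% = agonist with vehicle and 100% = vehicle without agonist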
Target sequence (P48145 whole entry, looked up): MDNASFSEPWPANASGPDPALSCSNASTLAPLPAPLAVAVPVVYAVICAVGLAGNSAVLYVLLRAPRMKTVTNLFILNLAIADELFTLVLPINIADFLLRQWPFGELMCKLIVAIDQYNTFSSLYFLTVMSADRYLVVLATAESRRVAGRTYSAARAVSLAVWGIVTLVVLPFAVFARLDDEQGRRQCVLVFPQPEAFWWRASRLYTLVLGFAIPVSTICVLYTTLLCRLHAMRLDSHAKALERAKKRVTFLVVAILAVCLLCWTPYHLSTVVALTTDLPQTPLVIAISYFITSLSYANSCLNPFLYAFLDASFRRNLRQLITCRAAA
TAAR1 ag = human TAAR1 agonists, primary screen, Fluo-8 calcium fluorescence, CHO RD-HGA16 cells; 0.99% of 360,000 active; activation, % at 3 µM; vehicle wells 0%, saturating PEA agonist 100%; Trace amine-associated receptor 1 (Homo sapiens), Q96RJ0; AID 624467, 2012;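 active = activation above the mean activation of all test compounds in the run plus 3 SD, cut at about 38% in these data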
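Repeats: no replicates (n 1) | Material: CHO-derived RD-HGA16 cells with stable Gα16 and human TAAR1 | Technique: Kinetic Fluo-8 calcium fluorescence | Schedule: 17-24 h seeding, 75 min 37 °C dye, 30 min RT | Evaluation: % activation from peak over basal fluorescence ratio, DMSO-to-PEA scaled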
OX1R antag-2 = antagonists of human orexin 1 receptor (OX1R) | Orexin/Hypocretin receptor type 1 (Homo sapiens), O43613 | OX1R-expressing cells, FRET antagonist read-out | inhibition, % at 6.6 µM | 1.8% of 330,000 active | AID 485270, 2010; in the data active = inhibition mostly above about 38%, no sharp cut-off; inactive = mostly below about 40%;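 note: 0% = agonist challenge alone and 100% = reference antagonist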
CHO parental Ca = ATP-evoked calcium signal inhibitors, parental CHO, primary screen, counter-screen for OX1R antagonist project, cell-based, fluorescence, Fluo-8 calcium dye. parental CHO-K1, ATP-induced calcium, Fluo-8 fluorescence. inhibition, % at 5.6 µM. 0.63% of 330,000 active;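 active = inhibition above that plate's mean sample inhibition plus 3 SD, cut at about 26% in these data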;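 note: 0% = ATP-challenged DMSO wells and 100% = DMSO wells without ATP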
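Test system: untransfected parental CHO cell line. Compound: one dose, 5.6 µM nominal. Detection: intracellular calcium via Fluo-8 no-wash fluorescent dye. Measure: % inhibition. Benchmarks: ATP-challenged DMSO wells low, unchallenged DMSO wells high.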
* = called active by the depositor; x = not tested or not shown; + = active, no number. The list is not random: actives were taken first. Their share in the collection is about 4.5%.

SMILES	OX1R antag-1	TAAR1 antag	GPR7 antagonist	TAAR1 ag	OX1R antag-2	CHO parental Ca
COc1cc(OC)cc(C(=O)NCCS(=O)(=O)N2CCN(Cc3ccccc3)CC2)c1	-17	-14	x	0	2	-29
CO/N=C/c1ccc(N2CCN(C(=O)c3ccc(F)cc3)CC2)c([N+](=O)[O-])c1	-5	39	6	38*	10	-2
Cc1ccc(NC(=O)c2cnc(N3CCN(c4ccccn4)CC3)c3ccccc23)c(Br)c1	-2	72*	26*	10	19	-5
COCCN(C(=O)CSc1nc2ccccc2o1)c1c(N)n(Cc2ccccc2)c(=O)[nH]c1=O	5	-5	x	0	3	-11
CC(Cc1cccs1)NC(=O)Nc1ccc(Cl)c(Cl)c1 (stereo not drawn)	47*	-2	-5	30	49*	63*
O=C(N/N=C\c1cn(-c2ccccc2)nc1-c1ccccc1)c1ccc(Br)o1	2	54*	-8	11	59	5
Cc1ccc(S(=O)(=O)NCC(=O)N(CC(=O)NC2CCCC2)c2ccc3c(c2)OCCO3)cc1	x	-19	-13	14	x	x
CC(C)(C)OC(=O)N1CCC[C@H]1C(=O)N1CCC[C@H]1C(=O)NCc1ccncc1	x	-11	x	0	x	x
Cc1ccc(S(=O)(=O)NC(CCCNC(=O)OCc2ccccc2)C(=O)O)cc1 (stereo not drawn)	x	-27	x	2	x	x
O=C(CSc1nnc(-c2cccs2)n1Cc1ccccc1)NCc1ccc2c(c1)OCO2	-23	8	2	-1	62*	-22
COc1ccccc1NC(=O)c1nn(-c2ccc(Cl)cc2)ccc1=O	-18	2	-17	3	35	-2
O=C(Nc1nccs1)C1CCCN(S(=O)(=O)c2cccc3cccnc23)C1 (stereo not drawn)	-23	50*	-16	11	43*	-7
CCC1Sc2ccc(S(=O)(=O)CCC(=O)Nc3ccc(C(=O)OC)cc3)cc2NC1=O (stereo not drawn)	-22	22	-4	2	-4	100*
C#CCOCCOCCOCCNc1nc(N2CCN(C(=O)[C@H](CCCCN)n3cc([C@@H](N)[C@H](C)CC)nn3)CC2)nc(N2CCN(C(=O)[C@H](CCC(=O)O)n3cc([C@@H](N)CCSC)nn3)CC2)n1	-8	5	x	3	-1	-8
O=C(C[n+]1ccc(/C=C/c2ccccc2)cc1)c1ccc2c(c1)OCCO2	-18	-6	-4	44*	23	-15
CCC(=O)OCCNc1cc(Sc2nc3ccccc3[nH]2)c2nonc2c1[N+](=O)[O-]	30	20	15	11	93*	61*
COc1ccc(CCN2C(=O)CSC2=Nc2ccc(C(C)C)cc2)cc1OC	20	46	5	22	4	29*
O=C(Nc1nnc([C@@H]2C[C@H](O)[C@@H](CO)O2)s1)c1cccc(C(F)(F)F)c1	x	1	x	1	x	x
CN(C)CCNc1ccc(-c2nn(C)c(=O)c3ccccc23)cc1[N+](=O)[O-]	-14	7	-8	5	42*	-1
CCOC(=O)c1nn(-c2ccc(Cl)cc2)c(=O)c(C#N)c1C	-13	1	-12	2	50*	11
COc1ccc(NC(=O)N(C)C[C@H]2Oc3c(NC(=O)Nc4ccc(C(F)(F)F)cc4)cccc3C(=O)N([C@H](C)CO)C[C@@H]2C)cc1	12	73*	x	31	20	-6
CSCCC(NS(=O)(=O)c1ccc(Cl)cc1)C(=O)OCc1c(Cl)cccc1Cl (stereo not drawn)	-8	42	-15	1	66*	-10
CCN(C(=O)CSc1nc2ccc([N+](=O)[O-])cc2s1)C1CCS(=O)(=O)C1 (stereo not drawn)	-5	1	-5	2	68*	-10
NC(=O)N/N=C/c1cn(-c2ccccc2)nc1-c1cccs1	-12	3	-7	3	28	-7
CCCCNC(=O)C1(C)CCCCN1Cc1ccc2ccccc2c1 (stereo not drawn)	x	-19	x	2	x	x
SMILES	OX1R antag-1	TAAR1 antag	GPR7 antagonist	TAAR1 ag	OX1R antag-2	CHO parental Ca
COc1ccc(CNc2ncnc3sccc23)cc1	10	4	2	-1	20	45*
CCCCNc1c(-c2ccc(SC3CCCCC3)cc2)nc2ccccn12	41	30	x	-1	31	80*
CC(=O)OCC1O[C@@H](O[C@@H]2C[C@H]3C(C)(C)[C@H](OC(C)=O)CC[C@]3(C)[C@H]3CC[C@]45C[C@]4(CC[C@H]5[C@@H](C)C[C@@H](O)[C@H](O)C(C)(C)O)[C@@]32C)[C@H](O)[C@@H](O)[C@@H]1O (stereo partly drawn)	67*	x	10	x	23	100*
CSc1ccc(S(=O)(=O)Nc2ccc(F)cc2)cc1	16	23	-1	39*	14	-3
CN(C)C(/C=C/Nc1ccc([N+](=O)[O-])cc1)=C(C#N)C#N	-4	8	-8	3	58*	-6
O=C(COC(=O)c1cc(-c2cccs2)nn1-c1ccccc1)Nc1ccc(F)c([N+](=O)[O-])c1	-19	49*	6	7	25	-4
COC(=O)[C@]12CCCCC=C1N(Cc1ccccc1)C(=O)[C@H](CC(=O)N1CCC(c3ccccc3)CC1)C2	x	54*	x	3	x	x
COC(=O)c1sc(-c2ccc(C(C)(C)C)cc2)cc1NC(=O)c1ccccc1C(=O)O	-13	20	-24	-1	14	15
COc1ccc2oc(=O)c(C(=O)N3CCN(C(=O)c4ccco4)CC3)cc2c1	-5	-11	-7	-1	18	-6
CCOC(=O)c1cc(-c2ccc(C#N)cc2)nc2c1c(C)nn2CCC#N	-10	-1	5	3	6	-6
CC(C)Cc1ccc(CN2CCCC(NC(=O)CCN3CCOCC3)C2)cc1 (stereo not drawn)	x	4	-9	0	x	x
CC(C)Cc1ccc(-c2cc3nc(NCCc4ccc(S(N)(=O)=O)cc4)ccn3n2)cc1	x	67*	x	23	x	x
Cc1ccc(N=Cc2nc(-c3ccc(C)cc3)oc2O)cc1	x	16	2	1	x	x
C=CCNc1cccc2c1S(=O)(=O)N[C@@H](CC(C)C)CO2	x	-7	x	-1	x	x
CCOc1cc(N2CCOCC2)c(OCC)cc1NC(=O)c1ccc(S(=O)(=O)N2CC(C)OC(C)C2)cc1 (stereo not drawn)	x	7	x	-1	x	x
Cc1noc(C)c1NC(=O)N(C)C[C@H]1Oc2ccc(NC(=O)Cn3cnnn3)cc2C(=O)N([C@H](C)CO)C[C@@H]1C	2	6	x	2	-1	-2
O=C(N[C@H](C(=O)N1CCC[C@H]1C(=O)NCCc1ccccc1Cl)C1CCCCC1)c1ccc(Cl)c(Cl)c1	x	-1	x	4	x	x
O=S(=O)(NCCc1ccccc1)c1cccc2nsnc12	-5	-10	-9	-3	24	-13
Oc1ccc2ccccc2c1C=NCc1ccccc1	-18	-3	-6	8	52*	-6
O=C(c1ccco1)N1CCN(C(=O)c2ccco2)CC1	x	-23	x	0	x	x
